pPAFAH inh: pPAFAH enzyme inhibitors, primary screen, biochemical, fluorescence polarization, human; Platelet-activating factor acetylhydrolase (Homo sapiens), Q13093; AID 463082, 2010; recombinant pPAFAH, FP-rhodamine probe fluorescence polarization; inhibition, % at 3.39 µM; 1.5% of 330,000 active;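 active = inhibition above the mean inhibition across the screen plus 3 SD, cut at about 25% in these data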;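 note: inhibitors block binding of the rhodamine activity-based probe so polarization drops; 0% = enzyme with DMSO and 100% = wells lacking pPAFAH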
PAFAH2 FP inh: PAFAH2 enzyme inhibitors, primary screen, biochemical, fluorescence polarization, human; AID 492956, 2010; inhibition, % at 3.39 µM; Platelet-activating factor acetylhydrolase 2, cytoplasmic (Homo sapiens), Q99487; recombinant PAFAH2, FP-rhodamine activity probe; 0.99% of 340,000 active;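 active = inhibition above the mean over all tested compounds plus 3 SD, cut at about 30% in these data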;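 note: inhibitors block probe labeling of enzyme so polarization drops; 0% = enzyme with DMSO and 100% = wells lacking PAFAH2 protein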
PAFAH1B3 inh: PAFAH1B3 enzyme inhibitors, primary screen, biochemical, fluorescence polarization, human; Platelet-activating factor acetylhydrolase IB subunit alpha1 (Homo sapiens), Q15102; recombinant PAFAH1B3, FP-rhodamine probe; inhibition, % at 3.39 µM; 0.28% of 340,000 active;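 active = inhibition above the screen-wide average of all tested compounds plus 3 SD, cut at about 25% in these data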;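 note: 0% = enzyme with DMSO only and 100% = wells lacking PAFAH1B3 protein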
Target sequence (Q15102 whole entry, looked up): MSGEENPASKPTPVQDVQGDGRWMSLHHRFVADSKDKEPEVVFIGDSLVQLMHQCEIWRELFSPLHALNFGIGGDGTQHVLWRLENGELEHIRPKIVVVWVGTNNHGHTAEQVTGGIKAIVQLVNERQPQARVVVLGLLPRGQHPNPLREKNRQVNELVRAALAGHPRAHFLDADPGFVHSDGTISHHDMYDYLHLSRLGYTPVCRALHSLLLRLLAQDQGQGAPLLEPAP
ASAP1 GAP inh: inhibitors of human ASAP1 ArfGAP activity, primary screen, biochemical, fluorescence polarization; inhibition, % at 16.5 µM; 0.19% of 360,000 active; AID 624377, 2012; ASAP1-stimulated ARF1 GTP hydrolysis, GDP FP detection; in the data active = inhibition above about 25%;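 note: 0% = vehicle with enzyme and substrate and 100% = no enzyme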
Target sequence (Q9ULH1 325-724 limits assumed): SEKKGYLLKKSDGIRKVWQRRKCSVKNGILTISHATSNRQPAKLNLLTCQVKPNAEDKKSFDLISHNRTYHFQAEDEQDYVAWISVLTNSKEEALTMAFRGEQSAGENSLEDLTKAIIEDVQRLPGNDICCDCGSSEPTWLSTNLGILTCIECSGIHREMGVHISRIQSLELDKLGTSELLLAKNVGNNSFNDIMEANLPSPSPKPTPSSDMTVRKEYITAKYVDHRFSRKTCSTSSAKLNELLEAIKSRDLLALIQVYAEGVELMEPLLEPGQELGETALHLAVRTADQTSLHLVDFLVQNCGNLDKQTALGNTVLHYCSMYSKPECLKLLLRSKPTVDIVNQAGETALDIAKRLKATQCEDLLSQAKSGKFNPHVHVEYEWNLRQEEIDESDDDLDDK
ARFGAP1 inhibitor: inhibitors of rat ARFGAP1 GAP activity, primary screen, biochemical, fluorescence polarization, GDP tracer; 0.26% of 360,000 active; inhibition, % at 16.5 µM; Arfgap1-stimulated ARF1 GTP hydrolysis, GDP FP detection; AID 651572, 2012;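 active = inhibition above a per-plate limit, mean inhibition of low control wells plus 3 SD, cut at about 25% in these data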;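 note: 0% = DMSO wells with enzyme and 100% = wells lacking Arfgap1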
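system = rat Arfgap1 catalytic domain, aa 1-136 | technique = FP, GDP Alexa 633 tracer displaced from anti-GDP antibody, 620/688 nm | compound = one concentration, 16.5 µM, DMSO 1.26% | medium = HEPES-based buffer, pH 7.5 | timing = compound-enzyme preincubation 20 min, reaction 120 min, detection 60 min, 25 °C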
PAFAH1B2 inh: PAFAH1B2 enzyme inhibitors, primary screen, biochemical, fluorescence polarization, human; Platelet-activating factor acetylhydrolase IB subunit alpha2 (Homo sapiens), P68402; 1.2% of 340,000 active; recombinant PAFAH1B2, FP-rhodamine activity probe; inhibition, % at 3.39 µM;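 active = inhibition above the mean of all tested compounds plus 3 SD, cut at about 24% in these data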;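 note: 0% = enzyme with DMSO and 100% = wells lacking PAFAH1B2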
pPAFAH FP conf: pPAFAH (PLA2G7) enzyme inhibitors, confirmation, biochemical, fluorescence polarization, human | shares compounds with pPAFAH inh | recombinant pPAFAH, FP-Rh probe fluorescence polarization | inhibition, % at 3.39 µM | 72% of 2,300 active;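 active = mean inhibition of the triplicate above the hit cutoff set for the earlier primary screen, cut at about 25% in these data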;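 note: 0% = enzyme with DMSO and 100% = wells lacking pPAFAH enzyme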
The depositor's hits bear a star; . = no result given. An excerpt weighted towards active compounds, which were near 2.7% of everything screened.

SMILES | pPAFAH inh | PAFAH2 FP inh | PAFAH1B3 inh | ASAP1 GAP inh | ARFGAP1 inhibitor | PAFAH1B2 inh | pPAFAH FP conf
Cc1cc(C(=O)N/N=C2\CC(=O)CC(C)(C)C2)c(C)n1-c1ccccc1 | 37* | 11 | -9 | 2 | 8 | 6 | 34*
O=c1c(O)c(-c2cc(O)c(O)c(O)c2)oc2cc(O)cc(O)c12 | 66* | 9 | 41* | 8 | 11 | 32* | 81*
COc1ccc(-n2c(CSc3ccc(Cl)cc3)n[nH]c2=S)cc1 | . | . | . | 1 | -14 | . | .
Cc1[nH]c2ccc(C(=O)OCC(=O)NC3(C#N)CCCCC3)cc2c1C | 45* | 86* | 7 | -19 | 13 | 2 | 43*
COC(=O)[C@]12C[C@H](CC(=O)NCc3ccccc3)C(=O)N(Cc3ccccc3)C1=C[C@H](C1CCCC1)O[C@@H]2C | . | . | . | -7 | 7 | . | .
Cc1sc(NC(=O)CCCC(=O)O)c(C(N)=O)c1-c1ccccc1 | 1 | 2 | -1 | -1 | 10 | -2 | .
COc1ccc(CC(=O)Nc2cc(S(=O)(=O)N3CCCCC3)ccc2C)cc1 | . | 8 | 0 | 11 | 12 | 3 | .
COc1cc(NC(c2ccccc2)c2ccccc2)cc(OC)c1OC | 44* | 1 | -5 | -12 | -6 | -5 | 43*
COc1ccc(S(=O)(=O)CC(=O)c2cc3cccc(C)c3oc2=O)cc1 | 16 | 8 | 5 | . | . | -1 | .
Cc1cc(O)c(C=O)c2c1C(=O)Oc1c(CO)c(O)c3c(c1O2)C(O)OC3=O (stereo not drawn) | 89* | 48* | 33* | . | . | 3 | 27*
CCOC(=O)C(C)/C(C)=N/NC(=O)c1cc2ccccc2cc1O (stereo not drawn) | 46* | 4 | 4 | 4 | -10 | 2 | 4
CCOC(=O)C1=C(C)NC(SCc2cc(=O)[nH][nH]2)=C(C#N)C1c1cccs1 (stereo not drawn) | 47* | -2 | 0 | 4 | 5 | 4 | 13
COc1ccc(-n2cc(-c3ccccc3)c3c(NCCCN4CCOCC4)ncnc32)cc1 | 35* | -8 | -3 | 7 | -1 | 4 | 18
O=C1OC(Nc2ncccn2)c2ccccc21 (stereo not drawn) | -5 | 4 | -2 | -8 | 11 | 4 | .
O=C(/C=C(\Nc1cccc(OC(F)F)c1)c1ccccc1)c1ccccc1 | . | . | . | 2 | 0 | . | .
O=C(O)CN1C(=O)/C(=C\c2cc(Br)ccc2OCc2ccc(F)cc2)SC1=S | 51* | 50* | 16 | -12 | -22 | 13 | 63*
O=C1NC(=Nc2ccccc2)S/C1=C\C=C\c1ccco1 | 60* | 30 | 13 | -11 | -9 | 3 | 38*
CC(=O)N1CCN(c2ccc(Nc3ncnc4c3oc3ccccc34)cc2)CC1 | 69* | -6 | 5 | -4 | -5 | 0 | 67*
CC(N=Cc1cccc(O)c1O)c1ccccc1 (stereo not drawn) | 66* | 26 | 24 | . | . | 17 | 17
CC(=O)Nc1ccc(S(=O)(=O)NC(C)CCc2ccccc2)cc1 (stereo not drawn) | 5 | 2 | 2 | 2 | 1 | 12 | .
COc1cc(/C=C/C(=O)OCC(=O)Nc2ccc(NC(C)=O)cc2)cc(S(=O)(=O)N2CCc3ccccc32)c1OC | 2 | 3 | 10 | 7 | 8 | -4 | .
CC(C)(C)S(=O)(=O)N1Cc2cc(CO)ccc2[C@@H]1CCO | . | . | . | 1 | -3 | . | .
O=[N+]([O-])c1cc2c(cc1C=Nc1ccccc1)OCO2 | 12 | 6 | 10 | . | . | 3 | .
COC(=O)c1cc2c(c3c4cc(C)ccc4n(S(=O)(=O)c4ccc(C)cc4)c13)C(=O)N(Cc1ccccc1OC)C2 | . | . | . | 5 | 7 | . | .
O=C(Nc1ccc(N2CCCC2)cc1)c1cc(Br)ccc1Cl | 47* | 2 | 6 | 22 | 32* | 4 | 5
SMILES | pPAFAH inh | PAFAH2 FP inh | PAFAH1B3 inh | ASAP1 GAP inh | ARFGAP1 inhibitor | PAFAH1B2 inh | pPAFAH FP conf
CN1OC[C@@H]2CN(CC3CCCCC3)[C@H](c3ccc(-c4ccc(C#N)cc4)cc3)C[C@@H]21 | . | . | . | 5 | 5 | . | .
Oc1ccc(-c2nc(-c3ccc(O)c(O)c3)cs2)cc1 | 49* | 0 | -4 | 8 | 22 | 0 | 38*
C/C(CC(=O)N1CCCC1)=N\NC(=O)c1cc2ccccc2cc1O | 48* | 12 | 7 | 0 | 5 | 4 | 15
CC(=O)OCC(=O)N1CCN(C(=O)C(=O)c2cccc(C(F)(F)F)c2)CC1 | . | . | . | 0 | 12 | . | .
CCN(CC)S(=O)(=O)c1ccc(NC(=O)Nc2cccc(C(F)(F)F)c2)cc1 | -71 | -96 | -106 | 5 | 20 | -58 | .
CCCNC(=O)c1onc(CSc2ccc(Cl)cc2)c1C(=O)NC(C)C | 4 | -4 | 1 | -13 | -6 | 6 | .
Nc1ccc(O)c2c1C(=O)c1ccccc1C2=O | 83* | 82* | 44* | -8 | -22 | 55* | 46*
CC1(c2cccc(Br)c2)NC(=O)N(CC(=O)c2ccc3c(c2)OCCO3)C1=O (stereo not drawn) | 38* | 2 | -1 | -10 | -8 | 7 | 2
CN(C)c1ccc(N2C(=O)CC(c3ccccc3)CC2=O)cc1 | -1 | 0 | 1 | -10 | 2 | 1 | .
CC1=CC(C)(C)NC(=S)N1c1ccccc1C | 2 | -1 | 4 | -21 | -2 | 3 | .
Oc1c(Br)cc(/C=N/Nc2ccc(Cl)nn2)cc1Br | 52* | 33* | 28* | 5 | -4 | 16 | 58*
CC1(C)OC(=O)C2=C(CC(CCc3ccccc3)OC2c2cccc(C(F)(F)F)c2)O1 (stereo not drawn) | . | . | . | -5 | -10 | . | .
Cc1ccccc1C(=O)Nc1cccc(C(=O)N/N=C/c2cc(Cl)cc([N+](=O)[O-])c2O)c1 | 38* | 6 | -9 | 2 | -1 | 3 | 42*
O=C(C(=O)N1CCC(CNS(=O)(=O)c2ccc(F)c(F)c2)CC1)c1cc2ccccc2o1 | . | . | . | 2 | 7 | . | .
